# “Also recorded” adds a separate entry of the source.
# Tests used:
# PSN-1 cells = assay: Apoptosis in vitro assay; type: cell-based; conditions: for apoptosis, single agent: VE-822 80 nM or gemcitabine 10 nM, 48 h after XRT time point
# Summary of the method: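 For PSN-1 cells, gemcitabine (10 nM) was given 24 h pre-XRT, then replaced with fresh medium. […] Cells were analysed at 48 h post-XRT by Annexin V-FITC/PI flow cytometry to separate early apoptotic from necrotic cells.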
# PSN-1 xenografts = assay: Tumor growth delay, PSN-1 xenografts; type: in vivo, mice
# Summary of the method: (§1)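 Female Balb/c nude mice were inoculated s.c. with 10^6 cells in serum-free medium plus Matrigel and randomized at ~80 mm3 (day 0). […] Tumor volume was tracked to 600 mm3 (TV600); n=4–5.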
# [1] = tested on: tumor xenograft vessel density; assay: Tumor vessel density; type: in vivo, mice
# Summary of the method: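 Frozen xenograft tumors were cut into 10-μm sections, treated with 0.3% H2O2 for 20 min, then blocked in TNB for 30 min. Sections were stained 1 h with rat anti-mouse CD31 (1:50), then anti-rat […]. Vessels per field were counted in five random viable 10× fields per tumor, n=4–5 tumors per group.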
# ATM [2] = biological target: T1, ATM (Homo sapiens, UniProt Q13315); assay: Biochemical inhibition of ATR and related kinases
# DNA-PK [3] = biological target: T2, DNA-PK (Homo sapiens, UniProt P78527); assay: Biochemical inhibition of ATR and related kinases
# mTOR = mTOR (Homo sapiens, UniProt P42345); assay: Biochemical inhibition of ATR and related kinases
# PI3Kγ = PI3Kγ (Homo sapiens, UniProt P48736); assay: Biochemical inhibition of ATR and related kinases
# ATM [4] = biological target: T1, ATM; assay: Cellular inhibition of ATR and related kinases; type: cell-based
# DNA-PK [5] = biological target: T2, DNA-PK; assay: Cellular inhibition of ATR and related kinases; type: cell-based
# phospho-Ser345-Chk1 = assay: Immunoblot for Chk1 phosphorylation; type: cell-based; conditions: VE-822 80 nM; gemcitabine 100 nM, XRT 6 Gy; PDAC cells
# Summary of the method: (§2)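 Lysates were taken 2 h post-XRT or 4 h post-gemcitabine, after cold PBS rinse, in reducing Triton lysis buffer. Phospho-Chk1 antibody was used at 1:1000; β-actin was the loading control.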
# [6] = tested on: ATM, Chk2 or DNA-PK phosphorylation; assay: Immunoblot for ATM/Chk2 and DNA-PK phosphorylation; type: cell-based; conditions: VE-822 80 nmol/L; XRT 6 Gy
# [7] = tested on: PDAC cells (PSN-1, MiaPaCa-2, PancM); assay: Clonogenic survival assay, pancreatic cancer cells; type: cell-based
# [8] = tested on: fibroblasts (HFL-1, MRC5); assay: Clonogenic survival assay, normal fibroblasts; type: cell-based, human; conditions: VE-822 80 nM
# [9] = tested on: phospho-Ser345-Chk1 in HFL-1 normal fibroblasts; assay: Phospho-Chk1; type: cell-based, human; conditions: VE-822 80 nM
# Summary of the method: as §2
# [10] = tested on: human dermal microvascular endothelial cells (HDMECs); assay: Capillary tube formation; type: cell-based; conditions: VE-822 80 nM; XRT 6 Gy or gemcitabine 50 nM
# [11] = tested on: PSN-1 and MiaPaCa-2 cells; assay: Analysis of γH2AX, 53BP1 and Rad51 foci; type: cell-based
# [12] = tested on: PSN-1 and MiaPaCa-2 cells; assay: Cell-cycle assay; type: cell-based
# [13] = tested on: phospho-Ser-345-Chk1 in PSN-1 xenografts; assay: Chk1 phosphorylation; type: in vivo, mice; conditions: VE-822 60 mg/kg d0, 1; gemcitabine 100 mg/kg d0; XRT 6 Gy d1; 2 h post-XRT
# MiaPaCa-2 xenografts = assay: Tumor growth delay, MiaPaCa-2 xenografts; type: in vivo, mice; conditions: experiment III
# Summary of the method: as §1
# [14] = Body weight of mice in growth delay experiments; type: in vivo
# [15] = tested on: small intestine (jejunum); assay: Intestinal damage after abdominal XRT; type: in vivo, mice
# [16] = tested on: γH2AX in PSN-1 tumor xenografts; assay: SPECT imaging of γH2AX in pancreatic tumor xenografts; type: in vivo, mice
# Summary of the method: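 111In-DTPA–anti-γH2AX-Tat was injected 2 h before radiation, and SPECT/CT was run at 24 h post-XRT. Tumor uptake came from volume-of-interest analysis as %ID/g; organs were then removed, weighed and counted.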
# T1 sequence (Q13315 whole entry, species assumed): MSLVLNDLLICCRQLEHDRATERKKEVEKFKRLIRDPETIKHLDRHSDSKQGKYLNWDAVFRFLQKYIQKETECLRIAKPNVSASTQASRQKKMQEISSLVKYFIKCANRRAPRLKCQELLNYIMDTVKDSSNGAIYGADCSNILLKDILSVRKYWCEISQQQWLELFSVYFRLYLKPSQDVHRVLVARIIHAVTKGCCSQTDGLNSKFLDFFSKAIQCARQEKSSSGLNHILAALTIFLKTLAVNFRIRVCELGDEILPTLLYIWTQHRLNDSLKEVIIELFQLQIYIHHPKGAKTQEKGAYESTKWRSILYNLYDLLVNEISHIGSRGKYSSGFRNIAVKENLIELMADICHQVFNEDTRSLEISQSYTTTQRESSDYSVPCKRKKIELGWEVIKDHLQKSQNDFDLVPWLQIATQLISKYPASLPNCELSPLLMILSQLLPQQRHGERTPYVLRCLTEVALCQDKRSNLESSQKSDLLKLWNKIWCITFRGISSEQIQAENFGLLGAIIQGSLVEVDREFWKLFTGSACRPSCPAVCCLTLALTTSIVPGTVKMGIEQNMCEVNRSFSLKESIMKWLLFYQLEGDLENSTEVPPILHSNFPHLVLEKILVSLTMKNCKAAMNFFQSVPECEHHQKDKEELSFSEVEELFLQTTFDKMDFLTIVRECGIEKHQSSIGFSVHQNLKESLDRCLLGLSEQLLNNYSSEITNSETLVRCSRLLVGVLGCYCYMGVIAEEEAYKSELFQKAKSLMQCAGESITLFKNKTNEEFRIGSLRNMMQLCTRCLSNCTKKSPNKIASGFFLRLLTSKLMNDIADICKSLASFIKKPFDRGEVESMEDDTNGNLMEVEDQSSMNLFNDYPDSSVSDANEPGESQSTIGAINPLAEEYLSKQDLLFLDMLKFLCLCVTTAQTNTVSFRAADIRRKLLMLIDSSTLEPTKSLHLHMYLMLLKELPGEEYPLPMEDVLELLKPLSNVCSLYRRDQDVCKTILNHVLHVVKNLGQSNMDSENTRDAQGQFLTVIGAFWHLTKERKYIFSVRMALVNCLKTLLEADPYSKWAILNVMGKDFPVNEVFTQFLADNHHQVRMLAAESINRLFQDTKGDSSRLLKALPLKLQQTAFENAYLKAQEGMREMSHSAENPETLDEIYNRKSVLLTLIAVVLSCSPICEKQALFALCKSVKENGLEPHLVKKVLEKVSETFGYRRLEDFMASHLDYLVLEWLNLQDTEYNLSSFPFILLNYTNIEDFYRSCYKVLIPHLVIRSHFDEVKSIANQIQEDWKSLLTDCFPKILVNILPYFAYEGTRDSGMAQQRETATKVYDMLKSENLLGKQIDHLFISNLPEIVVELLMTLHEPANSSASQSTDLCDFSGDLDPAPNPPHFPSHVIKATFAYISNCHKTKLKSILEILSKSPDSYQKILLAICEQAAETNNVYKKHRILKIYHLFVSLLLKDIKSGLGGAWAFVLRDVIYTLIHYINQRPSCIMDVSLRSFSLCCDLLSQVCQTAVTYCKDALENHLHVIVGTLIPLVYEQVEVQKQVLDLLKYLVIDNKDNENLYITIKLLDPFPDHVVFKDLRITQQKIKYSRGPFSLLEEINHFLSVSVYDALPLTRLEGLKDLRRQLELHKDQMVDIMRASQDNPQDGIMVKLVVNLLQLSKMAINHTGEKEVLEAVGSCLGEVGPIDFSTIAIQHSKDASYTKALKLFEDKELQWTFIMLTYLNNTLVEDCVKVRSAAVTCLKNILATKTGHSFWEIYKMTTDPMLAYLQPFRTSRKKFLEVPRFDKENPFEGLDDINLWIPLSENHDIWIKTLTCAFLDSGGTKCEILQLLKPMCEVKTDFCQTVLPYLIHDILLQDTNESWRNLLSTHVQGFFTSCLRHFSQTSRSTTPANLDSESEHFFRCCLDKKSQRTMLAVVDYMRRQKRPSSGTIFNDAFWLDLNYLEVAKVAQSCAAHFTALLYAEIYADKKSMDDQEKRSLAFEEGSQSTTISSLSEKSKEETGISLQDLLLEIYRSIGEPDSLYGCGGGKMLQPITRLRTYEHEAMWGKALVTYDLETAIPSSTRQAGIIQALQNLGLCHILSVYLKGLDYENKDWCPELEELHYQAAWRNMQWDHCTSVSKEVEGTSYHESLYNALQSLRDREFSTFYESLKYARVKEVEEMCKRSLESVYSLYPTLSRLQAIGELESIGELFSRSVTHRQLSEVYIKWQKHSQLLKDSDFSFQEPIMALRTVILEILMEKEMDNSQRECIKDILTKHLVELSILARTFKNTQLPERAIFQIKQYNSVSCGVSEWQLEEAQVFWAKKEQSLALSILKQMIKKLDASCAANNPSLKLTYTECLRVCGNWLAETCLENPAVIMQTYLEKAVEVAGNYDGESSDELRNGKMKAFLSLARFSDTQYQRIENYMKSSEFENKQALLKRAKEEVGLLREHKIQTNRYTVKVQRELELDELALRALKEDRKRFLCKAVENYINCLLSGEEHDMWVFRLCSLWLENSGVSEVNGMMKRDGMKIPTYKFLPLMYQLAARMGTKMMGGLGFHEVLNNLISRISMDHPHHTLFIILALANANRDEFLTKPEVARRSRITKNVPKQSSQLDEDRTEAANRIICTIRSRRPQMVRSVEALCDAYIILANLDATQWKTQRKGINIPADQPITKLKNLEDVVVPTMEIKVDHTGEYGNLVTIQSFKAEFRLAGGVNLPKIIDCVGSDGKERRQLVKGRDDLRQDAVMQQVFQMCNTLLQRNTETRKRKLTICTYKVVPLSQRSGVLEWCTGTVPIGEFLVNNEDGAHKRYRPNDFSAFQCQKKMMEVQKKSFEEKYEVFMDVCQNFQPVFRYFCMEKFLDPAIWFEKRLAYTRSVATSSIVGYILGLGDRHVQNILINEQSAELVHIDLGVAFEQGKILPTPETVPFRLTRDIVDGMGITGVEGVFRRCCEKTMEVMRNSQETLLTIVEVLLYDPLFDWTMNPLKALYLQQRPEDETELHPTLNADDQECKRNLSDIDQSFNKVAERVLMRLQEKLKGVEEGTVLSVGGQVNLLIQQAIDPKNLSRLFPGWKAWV
# PI3Kγ, sequence (P48736 whole entry, species assumed): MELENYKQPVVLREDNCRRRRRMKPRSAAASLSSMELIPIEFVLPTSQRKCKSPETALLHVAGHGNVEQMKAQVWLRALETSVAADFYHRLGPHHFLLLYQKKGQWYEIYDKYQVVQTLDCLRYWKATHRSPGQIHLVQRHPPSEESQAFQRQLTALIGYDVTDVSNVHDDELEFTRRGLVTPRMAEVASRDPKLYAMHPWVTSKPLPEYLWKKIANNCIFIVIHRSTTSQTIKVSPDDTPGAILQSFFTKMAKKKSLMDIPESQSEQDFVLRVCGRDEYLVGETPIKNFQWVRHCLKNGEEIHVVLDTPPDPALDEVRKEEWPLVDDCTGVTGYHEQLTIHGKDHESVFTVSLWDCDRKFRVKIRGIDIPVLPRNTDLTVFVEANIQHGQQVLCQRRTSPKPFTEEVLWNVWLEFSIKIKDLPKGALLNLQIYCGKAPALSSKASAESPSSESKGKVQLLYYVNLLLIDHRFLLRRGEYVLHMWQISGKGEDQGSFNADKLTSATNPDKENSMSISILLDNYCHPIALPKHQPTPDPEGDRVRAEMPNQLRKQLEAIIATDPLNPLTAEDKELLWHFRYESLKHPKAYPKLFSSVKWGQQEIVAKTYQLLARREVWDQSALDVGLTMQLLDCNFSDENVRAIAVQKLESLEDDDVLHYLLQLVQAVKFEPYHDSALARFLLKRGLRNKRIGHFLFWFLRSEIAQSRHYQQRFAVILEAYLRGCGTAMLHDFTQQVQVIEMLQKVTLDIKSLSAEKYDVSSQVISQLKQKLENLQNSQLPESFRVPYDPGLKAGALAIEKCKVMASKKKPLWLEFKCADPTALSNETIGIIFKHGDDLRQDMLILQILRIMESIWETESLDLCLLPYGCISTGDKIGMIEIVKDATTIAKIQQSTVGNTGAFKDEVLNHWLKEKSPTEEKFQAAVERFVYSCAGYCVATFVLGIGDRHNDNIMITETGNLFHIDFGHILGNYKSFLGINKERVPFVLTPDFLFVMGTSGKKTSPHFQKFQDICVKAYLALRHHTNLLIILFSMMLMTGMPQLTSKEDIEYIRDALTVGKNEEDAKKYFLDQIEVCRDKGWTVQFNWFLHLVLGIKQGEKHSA
structure (smiles),measurement,setting,value
"Nc1ccn([C@@H]2O[C@H](CO)[C@@H](O)C2(F)F)c(=O)n1 [gemcitabine, reference compound]","apoptosis, single agent",PSN-1 cells,increased apoptosis slightly
same,"tumor growth, gemcitabine alone",PSN-1 xenografts; 100 mg/kg i.p. day 0,did not alter tumor growth significantly; also recorded: does not itself lead to tumor growth delay
same,"tumor growth delay, gemcitabine + XRT vs gemcitabine","PSN-1 xenografts; experiment V, P<0.05",increased tumor growth delay compared with Gem0
same,vessel density after gemcitabine,[1]; growth delay experiment V,significantly reduced vessel density
CNCc1ccc(-c2cc(-c3nc(-c4ccc(S(=O)(=O)C(C)C)cc4)cnc3N)on2)cc1 [VE-822],Ki,ATM [2],34 nM
same,Ki,DNA-PK [3],> 4000 nM
same,Ki,mTOR,> 1000 nM
same,Ki,PI3Kγ,220 nM
same,IC50,ATM [4],2600 nM
same,IC50,DNA-PK [5],18100 nM
same,"phospho-Ser345-Chk1 after gemcitabine, XRT or both",phospho-Ser345-Chk1,reduced phospho-Ser345-Chk1
same,"ATM, Chk2 or DNA-PK phosphorylation in response to radiation",[6],"did not inhibit ATM, Chk2 or DNA-PK phosphorylation"
same,clonogenic survival of irradiated PDAC,"[7]; VE-822 80 nM, 1 h before until 18 h post-XRT",decreased survival of irradiated PDAC
same,reduction of survival after chemoradiotherapy (triple combination),"[7]; gemcitabine 10 or 5 nM 24 h, VE-822 80 nM, XRT 4 Gy",dramatically more after chemoradiotherapy
same,reduction of survival on adding VE-822 to gemcitabine,"[7]; gemcitabine 24 h, then VE-822 80 nM 18 h",2–3 fold
same,clonogenic survival of normal fibroblasts after XRT or gemcitabine,[8],did not alter clonogenic survival of fibroblasts
same,"phospho-Ser345-Chk1 after gemcitabine, XRT or chemoradiotherapy",[9],reduced phospho-Ser345-Chk1
same,tube formation after XRT or gemcitabine,[10],did not modify tube formation
same,residual γH2AX and 53BP1 foci,"[11]; VE-822 80 nM 1 h before XRT 6 Gy, 24 h post-XRT, vs XRT",increased XRT-induced residual γH2AX and 53BP1 foci
same,Rad51 foci,"[11]; VE-822 80 nM pre-treatment, XRT 6 Gy, 6 h post-XRT",decreased Rad51 foci after XRT
same,"γH2AX, 53BP1 or Rad51 foci, VE-822 alone",[11]; VE-822 alone (data not shown),"no effect on γH2AX, 53BP1 or Rad51 foci"
same,XRT-enriched G2/M-phase-fraction,[12]; VE-822 80 nM + XRT 6 Gy,abrogated by co-treatment with VE-822
same,"cell-cycle distribution, VE-822 alone","[12]; VE-822 80 nM, 12 h and 24 h",increased the G1-phase-fraction
same,gemcitabine-induced S-phase arrest,[12]; gemcitabine 10 nM then VE-822 80 nM,not affected by VE-822
same,"apoptosis, single agent",PSN-1 cells,little effect
same,"apoptosis, combinations of VE-822, XRT and/or gemcitabine","PSN-1 cells; VE-822 80 nM, XRT 6 Gy, gemcitabine 10 nM, strongest in triple combination",enhanced early and late apoptosis
same,phospho-Ser-345-Chk1 in xenografts after DNA-damaging agents,[13],inhibited phospho-Ser-345-Chk1 in xenografts
same,"tumor growth, VE-822 alone","PSN-1 xenografts; experiment I, 60 mg/kg days 0–5",no effect on tumor growth
same,"TV600 (time to 600 mm^3), XRT plus VE-822 vs XRT alone","PSN-1 xenografts; experiment I, 60 mg/kg for 6 or 4 days, 6 Gy day 1, P<0.001",more than doubled the TV600 of XRT alone
same,"tumor regrowth, VE-822 + fractionated XRT vs fractionated XRT","PSN-1 xenografts; experiment II, 60 mg/kg days 0–5, 5 x 2 Gy days 1–5, P<0.001",significantly delayed regrowth compared with XRT1–5
same,radiosensitisation (TV400) with intermittent dosing,"PSN-1 xenografts; experiment IV, 15, 30 and 60 mg/kg, days 0, 2 and 4, 6 Gy",dose-dependent radiosensitisation response
same,"tumor growth delay, gemcitabine + XRT + VE-822 vs gemcitabine + XRT","PSN-1 xenografts; experiment V, P<0.001",substantially prolonged the tumor growth delay compared with the Gem0XRT1 group
same,"tumor growth delay, VE-822 + XRT vs XRT","PSN-1 xenografts; experiment V, VE-822 60 mg/kg d1, 3, 5, XRT d1, P<0.05",significantly longer compared with the XRT1 group
same,"TV400, gemcitabine + VE-822 vs gemcitabine alone","PSN-1 xenografts; experiment V, gemcitabine 100 mg/kg d0, VE-822 60 mg/kg d1, 3, 5, P>0.05",did not significantly increase TV400 compared with gemcitabine alone
same,"tumor growth, VE-822 alone vs control",MiaPaCa-2 xenografts; 60 mg/kg days 0–5,no statistical change in tumor growth
same,"tumors that regrew, VE-822 + XRT","MiaPaCa-2 xenografts; 60 mg/kg days 0–5, 6 Gy day 1, n=4",2/4
same,"TV600 of regrowing tumors, VE-822 + XRT vs XRT","MiaPaCa-2 xenografts; two regrowing tumors, P<0.001",significantly longer than the TV600 for the XRT1 group
same,body weight,[14]; growth delay experiment I,No body weight loss
same,body weight,[14]; growth delay experiment II,no effects on body weight
same,body weight,[14]; growth delay experiment III,no weight loss
same,body weight,[14]; growth delay experiment IV,No weight loss
same,body weight,[14]; growth delay experiment V,no weight loss
same,"villus tip loss and villi length, VE-822 + XRT vs XRT alone","[15]; 60 mg/kg days 0, 2, 4, 6 Gy day 0, day 5",did not increase villus tip loss or villi shortening
same,"body weight loss, combination vs XRT-only",[15]; abdominal XRT 6 Gy,equivalent body weight loss
same,"vessel density, addition of VE-822 and/or XRT to gemcitabine",[1]; growth delay experiment V,did not alter vessel density significantly
same,"vessel density, VE-822 alone or with XRT",[1]; growth delay experiments I-III,did not alter vessel density
same,"tumor uptake of 111In-DTPA–anti-γH2AX-Tat, VE-822 alone",[16]; 60 mg/Kg days 0 and 1,no elevation in uptake
same,"tumor uptake of 111In-DTPA–anti-γH2AX-Tat, VE-822 plus XRT, higher compared with XRT","[16]; 60 mg/Kg days 0 and 1, 6 Gy day 1, 24 h post-XRT, P<0.05",44%

# — publication PMC3542617 (Cell Death & Disease, 2012)
